Results: ChEMBL document CHEMBL2010801, “Semisynthesis and antimicrobial activity of novel guttiferone-A derivatives” (Bioorg Med Chem, 2012)
Converted amounts (≈) assume the structure as drawn. The source made the active and inactive calls. The calls are words filed in the database; no cut-off is given here.

Tests used:
[1] = system: Staphylococcus epidermidis; assay: Ratio of MIC100 for chloramphenicol to MIC100 of compound for Staphylococcus epidermidis ATCC 12228 after 24 hrs by broth microdilution method; assay type: functional
[2] = Cytotoxicity against human PBMC after 48 hrs by MTT assay; assay type: cell-based; conditions: PBMC (peripheral blood mononuclear cells)
Method in brief: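 Normal human PBMC from healthy volunteers were isolated by Ficoll-Hypaque density gradient and seeded at 2.4 × 10⁶ cells/mL. Compounds were added at 100 to 0.06 and cells held 48 h at 37 °C, 5% CO₂. MTT was then added for 4 h, formazan dissolved in DMSO and A560 read. Untreated cells were taken as 100% viability. CC50 was obtained by linear regression.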

Candida albicans = assay: Antifungal activity against Candida albicans ATCC 09548 after 24 hrs by broth microdilution method; assay type: functional
Method in brief: (§1)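 Broth microdilution in microplates with a serial dilution series of compounds. Amphotericin B served as the fungicidal control and fluconazole as the fungistatic control. Yeast plates were incubated at 37 °C for 24 h.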

Staphylococcus aureus [3] = assay: Ratio of MIC100 for chloramphenicol to MIC100 of compound for Staphylococcus aureus ATCC 6538 after 24 hrs by broth microdilution method; assay type: functional
Proteus mirabilis = assay: Antimicrobial activity against Proteus mirabilis ATCC 25933 after 24 hrs by broth microdilution method; assay type: functional
Method in brief: (§2)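 Microplate broth microdilution with a serial dilution series of compounds, using chloramphenicol as the antibacterial control. Bacterial plates were incubated at 35 °C for 24 h.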

Nannizzia gypsea = assay: Antifungal activity against Microsporum gypseum after 48 hrs by broth microdilution method; assay type: functional
Method in brief: (§3)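 Broth microdilution against filamentous fungi with serially diluted compounds. Amphotericin B (fungicidal) and fluconazole (fungistatic) were run as controls. Plates were incubated at 30 °C for 48 h.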

Staphylococcus aureus [4] = assay: Antimicrobial activity against Staphylococcus aureus ATCC 6538 after 24 hrs by broth microdilution method; assay type: functional; conditions: ATCC 6538, 24 h; method in brief: as §2
Pichia kudriavzevii = assay: Antifungal activity against Candida krusei ATCC 6258 after 24 hrs by broth microdilution method; assay type: functional; method in brief: as §1
Bacillus cereus = assay: Antimicrobial activity against Bacillus cereus ATCC 11778 after 24 hrs by broth microdilution method; assay type: functional; conditions: ATCC 11778, 24 h; method in brief: as §2
Nakaseomyces glabratus = assay: Antifungal activity against Candida glabrata ATCC 90030 after 24 hrs by broth microdilution method; assay type: functional; method in brief: as §1
Trichophyton tonsurans = assay: Antifungal activity against Trichophyton tonsurans after 48 hrs by broth microdilution method; assay type: functional; method in brief: as §3
Cryptococcus neoformans = assay: Antifungal activity against Cryptococcus neoformans ATCC 90012 after 24 hrs by broth microdilution method; assay type: functional; method in brief: as §1
Escherichia coli = assay: Antimicrobial activity against Escherichia coli ATCC 25922 after 24 hrs by broth microdilution method; assay type: functional; method in brief: as §2
Candida tropicalis = assay: Antifungal activity against Candida tropicalis ATCC 750 after 24 hrs by broth microdilution method; assay type: functional; method in brief: as §1
Salmonella typhimurium = assay: Antimicrobial activity against Salmonella typhimurium ATCC 14028 after 24 hrs by broth microdilution method; assay type: functional; conditions: Salmonella enterica subsp. enterica serovar Typhimurium; method in brief: as §2
[5] = system: Staphylococcus epidermidis; assay: Antimicrobial activity against Staphylococcus epidermidis ATCC 12228 after 24 hrs by broth microdilution method; assay type: functional; conditions: ATCC 12228, 24 h; method in brief: as §2
Candida parapsilosis = assay: Antifungal activity against Candida parapsilosis ATCC 69548 after 24 hrs by broth microdilution method; assay type: functional; method in brief: as §1
Pseudomonas aeruginosa = assay: Antimicrobial activity against Pseudomonas aeruginosa ATCC 9027 after 24 hrs by broth microdilution method; assay type: functional; method in brief: as §2

For `CC(C)=CCC[C@]1(C)[C@@H](CC=C(C)C)C[C@@]2(CC=C(C)C)C(=O)C(C(=O)c3ccc(OS(=O)(=O)c4ccc(C)cc4)c(OS(=O)(=O)c4ccc(C)cc4)c3)=C(O)[C@]1(CC=C(C)C)C2=O`, the Ratio [1] was 3.5, the CC50 at 48 h [2] was over 113 µM and the MIC50 (Candida albicans) was “inactive”. For the same molecule, the MIC100 (Candida albicans) was “inactive”, the Ratio (Staphylococcus aureus [3]) was 4.39 and the MIC100 (Proteus mirabilis) was “inactive”. For the same molecule, the MIC50 (Nannizzia gypsea) was “inactive”, the MIC100 (Nannizzia gypsea) was “inactive” and the MIC50 (Staphylococcus aureus [4]; read-out: MIC50) was 43 µM (≈ 39.2 µg/mL). For the same molecule, the MIC (Staphylococcus aureus [4]; read-out: MIC100) was 2.74 µM (≈ 2.5 µg/mL), the MIC50 (Pichia kudriavzevii) was “inactive” and the MIC100 (Pichia kudriavzevii) was “inactive”. For the same molecule, the MIC50 (Bacillus cereus) was 171 µM (≈ 156 µg/mL), the MIC (Bacillus cereus; read-out: MIC100) was 21.9 µM (≈ 20 µg/mL) and the MIC50 (Nakaseomyces glabratus) was “inactive”. For the same molecule, the MIC100 (Nakaseomyces glabratus) was “inactive”, the MIC50 (Trichophyton tonsurans) was “inactive” and the MIC100 (Trichophyton tonsurans) was “inactive”. The MIC100 (Cryptococcus neoformans) was “inactive”, the MIC50 (Cryptococcus neoformans; ATCC 90012, 24 h) was 43.9 µM (≈ 40 µg/mL) and the MIC50 (Escherichia coli) was “inactive”. The MIC100 (Escherichia coli) was “inactive”, the MIC50 (Candida tropicalis) was “inactive” and the MIC100 (Candida tropicalis) was “inactive”. The MIC50 (Salmonella typhimurium) was “inactive”, the MIC50 [5] was 2740 µM (≈ 2500 µg/mL) and the MIC50 (Candida parapsilosis) was “inactive”. For the same molecule, the MIC100 (Candida parapsilosis) was “inactive”, the MIC50 (Pseudomonas aeruginosa) was “inactive” and the MIC100 (Pseudomonas aeruginosa) was “inactive”.
